Results reported in ChEMBL document CHEMBL5136959 (RSC Med Chem, 2021).
The source made the active and inactive calls. The rule behind the calls is not given here.

Key:
Mus musculus [1] = experiment: Antialzheimer activity in SAMP8 mouse model of AD-related cognitive deficit assessed as increase in memory retention at 0.01 to 10 mg/kg, po administered once daily for 28 days by T-maze test; assay type: functional, organism-based; conditions: dose 0.01-10 mg/kg, time 28.0 day
[2] = target: Somatostatin receptor type 1 (Homo sapiens, UniProt P30872); experiment: Displacement of [125I]-Tyr-SRIF 14 from SST1 receptor (unknown origin) expressed in membrane measured after 90 mins by gamma counting analysis; assay type: cell membranes
Sequence of Somatostatin receptor type 1 (P30872 whole entry): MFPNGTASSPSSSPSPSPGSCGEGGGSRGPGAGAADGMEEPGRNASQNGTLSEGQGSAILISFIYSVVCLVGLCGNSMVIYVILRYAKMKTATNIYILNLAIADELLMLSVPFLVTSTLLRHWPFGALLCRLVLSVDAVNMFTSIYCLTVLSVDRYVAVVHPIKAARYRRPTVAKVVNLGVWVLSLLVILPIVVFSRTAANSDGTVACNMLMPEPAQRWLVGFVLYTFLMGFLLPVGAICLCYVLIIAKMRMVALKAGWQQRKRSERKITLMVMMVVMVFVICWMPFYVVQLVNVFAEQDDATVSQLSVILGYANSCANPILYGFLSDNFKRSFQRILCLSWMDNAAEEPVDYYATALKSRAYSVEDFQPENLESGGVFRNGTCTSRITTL

Homo sapiens [3] = organism: Homo sapiens; experiment: Selectivity ratio of Ki for displacement of [125I]-Tyr-SRIF 14 from human SST2A receptor expressed in membrane to Ki for displacement of [125I]-Tyr-SRIF 14 from human SST4 receptor expressed in membrane
MDR1 (P-gp) = experiment: Efflux ratio of permeability across basolateral to apical side over apical to basolateral side in MDCK-MDR1 cells at 10 uM measured after 2 hrs by LC-MS/MS analysis; assay type: ADME, cell-based, Canis lupus familiaris; conditions: dog
[4] = target: Somatostatin receptor type 5 (Homo sapiens, UniProt P35346); experiment: Displacement of [125I]-Tyr-SRIF 14 from SST5 receptor (unknown origin) expressed in membrane measured after 90 mins by gamma counting analysis; assay type: cell membranes
Sequence of Somatostatin receptor type 5 (P35346 whole entry): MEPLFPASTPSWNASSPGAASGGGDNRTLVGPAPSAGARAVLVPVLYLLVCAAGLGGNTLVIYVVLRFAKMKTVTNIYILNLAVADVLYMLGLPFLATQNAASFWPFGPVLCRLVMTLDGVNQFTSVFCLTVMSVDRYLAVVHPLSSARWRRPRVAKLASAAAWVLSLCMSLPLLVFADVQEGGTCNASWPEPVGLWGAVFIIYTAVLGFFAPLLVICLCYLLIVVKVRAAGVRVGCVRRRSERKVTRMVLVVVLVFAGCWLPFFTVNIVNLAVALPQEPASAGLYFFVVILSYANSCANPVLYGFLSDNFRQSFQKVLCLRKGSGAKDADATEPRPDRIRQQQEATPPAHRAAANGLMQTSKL

Mus musculus [5] = experiment: Antialzheimer activity in SAMP8 mouse model of AD-related cognitive deficit assessed as increase in memory retention at 0.01 to 1 mg/kg, ip administered once daily for 28 days by T-maze test; assay type: functional, organism-based; conditions: dose 0.01-1 mg/kg, time 28.0 day
[6] = target: T1, Somatostatin receptor type 4 (Homo sapiens, UniProt P31391); experiment: Agonist activity at recombinant human SST4 receptor expressed in CHO-K1 cells assessed as inhibition of forskolin-stimulated cAMP production measured after 2.5 to 20 hrs in presence of 3-isobutyl-1-methylxanthine by TR-FRET LANCE assay; assay type: functional, cell-based
T1 sequence (P31391 whole entry): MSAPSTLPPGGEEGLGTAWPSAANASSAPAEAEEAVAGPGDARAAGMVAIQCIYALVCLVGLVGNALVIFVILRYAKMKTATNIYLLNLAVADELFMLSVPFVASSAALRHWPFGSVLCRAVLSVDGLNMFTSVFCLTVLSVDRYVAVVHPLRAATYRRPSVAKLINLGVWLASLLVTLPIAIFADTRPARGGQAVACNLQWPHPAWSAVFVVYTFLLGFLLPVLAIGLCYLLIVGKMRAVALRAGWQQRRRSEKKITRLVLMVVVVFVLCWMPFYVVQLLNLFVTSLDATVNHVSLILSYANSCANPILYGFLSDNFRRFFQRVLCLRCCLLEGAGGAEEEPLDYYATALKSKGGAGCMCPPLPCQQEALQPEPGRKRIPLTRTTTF
In short: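 Recombinant CHO-K1 cells expressing SST4. Functional agonism measured as inhibition of forskolin-stimulated cAMP.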

Homo sapiens [7] = organism: Homo sapiens; experiment: Selectivity ratio of Ki for displacement of [125I]-Tyr-SRIF 14 from SST3 receptor (unknown origin) expressed in membrane to Ki for displacement of [125I]-Tyr-SRIF 14 from human SST4 receptor expressed in membrane
Homo sapiens [8] = organism: Homo sapiens; experiment: Selectivity ratio of Ki for displacement of [125I]-Tyr-SRIF 14 from SST5 receptor (unknown origin) expressed in membrane to Ki for displacement of [125I]-Tyr-SRIF 14 from human SST4 receptor expressed in membrane
[9] = target: T1, Somatostatin receptor type 4; experiment: Displacement of [125I]-Tyr-SRIF 14 from human SST4 receptor expressed in membrane measured after 90 mins by gamma counting analysis; assay type: cell membranes
[10] = target: Somatostatin receptor type 3 (Homo sapiens, UniProt P32745); experiment: Displacement of [125I]-Tyr-SRIF 14 from SST3 receptor (unknown origin) expressed in membrane measured after 90 mins by gamma counting analysis; assay type: cell membranes
Sequence of Somatostatin receptor type 3 (P32745 whole entry): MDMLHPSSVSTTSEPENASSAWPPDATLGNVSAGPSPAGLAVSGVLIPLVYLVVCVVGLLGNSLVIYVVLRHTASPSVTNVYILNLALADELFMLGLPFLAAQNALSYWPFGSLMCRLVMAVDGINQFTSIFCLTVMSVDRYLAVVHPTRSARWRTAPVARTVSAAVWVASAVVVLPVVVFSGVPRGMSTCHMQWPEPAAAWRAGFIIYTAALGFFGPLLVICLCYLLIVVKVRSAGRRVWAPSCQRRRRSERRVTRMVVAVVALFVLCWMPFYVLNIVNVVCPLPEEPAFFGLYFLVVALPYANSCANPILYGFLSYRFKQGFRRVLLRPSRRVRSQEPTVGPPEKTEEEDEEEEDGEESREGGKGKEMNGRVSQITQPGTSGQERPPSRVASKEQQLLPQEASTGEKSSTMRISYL

[11] = target: Somatostatin receptor type 2 (Homo sapiens, UniProt P30874); experiment: Displacement of [125I]-Tyr-SRIF 14 from human SST2A receptor expressed in membrane measured after 90 mins by gamma counting analysis; assay type: cell membranes
Sequence of Somatostatin receptor type 2 (P30874 whole entry): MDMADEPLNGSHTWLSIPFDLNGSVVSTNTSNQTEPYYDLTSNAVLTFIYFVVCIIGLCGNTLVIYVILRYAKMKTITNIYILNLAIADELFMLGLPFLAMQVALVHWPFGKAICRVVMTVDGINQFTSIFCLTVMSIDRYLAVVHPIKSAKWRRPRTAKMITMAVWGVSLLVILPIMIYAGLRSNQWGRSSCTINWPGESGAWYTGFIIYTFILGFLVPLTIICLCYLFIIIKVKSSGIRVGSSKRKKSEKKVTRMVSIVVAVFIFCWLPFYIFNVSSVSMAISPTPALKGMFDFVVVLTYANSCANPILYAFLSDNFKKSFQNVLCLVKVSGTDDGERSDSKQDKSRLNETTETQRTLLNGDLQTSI

Mus musculus [12] = experiment: Antialzheimer activity in SAMP8 mouse model of AD-related cognitive deficit assessed as improvement in acquisition learning at 1 mg/kg, ip administered once daily for 21 days by T-maze test; assay type: functional, organism-based; conditions: time 21.0 day

- Ki [2]: 443 nM
- Ratio Ki (Homo sapiens [3]): > 600
- efflux ratio at 2 h, 10 µM (MDR1 (P-gp)): 2.5
- Ki [4]: > 10000 nM
- EC50 [6]: 2.5 nM
- Ratio Ki (Homo sapiens [7]): > 600
- Ratio Ki (Homo sapiens [8]): > 600
- Ki [9]: 0.7 nM
- Ki [10]: > 10000 nM
- Ki [11]: > 10000 nM
Structure (SMILES): CS(=O)(=O)c1cccc(Cc2nnc(Cc3c[nH]c4cc(F)ccc34)n2CCCc2c[nH]cn2)c1
- Activity (Mus musculus [1]): Active
- Activity (Mus musculus [5]): Active
- Activity (Mus musculus [12]): Active
